In test [1] the test system is Amphibalanus amphitrite. Description: Selectivity index, ratio of CC50 for Balanus amphitrite Darwin cyprids to EC50 for antifouling activity against larval settlements of Balanus amphitrite Darwin cyprids. In a few lines:
(§1)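 Barnacle cyprid larvae tested for inhibition of settlement, following a procedure from earlier literature. SeaNine 211 served as the positive control. EC50 was taken for settlement inhibition and LC50 for larval toxicity, with LC50/EC50 as the ratio.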

Test [2] concerns Amphibalanus amphitrite. The experiment in a line: Antifouling activity against larval settlements of Balanus amphitrite Darwin cyprids. It counts as functional, organism-based. In a few lines: as §1
The test system of the next test is HeLa. The experiment in a line: Cytotoxicity against human HeLa cells by neutral red method. Type of test: functional, cell-based. Summed up:
(§2)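 Human cancer cell lines (HeLa, Hep-2, RD) assayed by Neutral Red uptake, giving IC50. Adriamycin was the positive control.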

In a further test the test system is RD. Description: Cytotoxicity against human RD cells by neutral red method. It counts as functional, cell-based. In a few lines: as §2
Test [3] can be described thus: Cytotoxicity against human Hep2 cells by neutral red method. It counts as functional, cell-based. To be noted: HEp-2. In a few lines:
as §2

The mark [4] stands for this setting: Amphibalanus amphitrite, Darwin, read-out: EC50.

This is an account of results in ChEMBL document CHEMBL3608286, “Azaphilone and Diphenyl Ether Derivatives from a Gorgonian-Derived Strain of the Fungus Penicillium pinophilum” (J Nat Prod, 2015).

Converted amounts (≈) assume the structure as drawn.

As to `CCCCCCCCn1sc(Cl)c(Cl)c1=O`, in the test with Amphibalanus amphitrite [1], the “Ratio CC50/EC50” value is on record as 20.3. In addition, the concentration for a half-maximal effect (EC50) in the test on Amphibalanus amphitrite [2] (setting [4]) worked out at 1.2 µg/mL (≈ 4.25 µM). For `COc1c([C@H](CC(C)C)OC(C)=O)ccc2c1C(=O)OCc1cc(C)cc(O)c1O2` the same measures were greater than 50 and 10 µg/mL (≈ 24.1 µM). For the molecule `C/C=C/C1=CC2=CC(=O)[C@@](C)(OC(=O)c3c(C)cc(O)cc3O)C(=O)C2=CO1`, the EC50 entry in the test with Amphibalanus amphitrite [2] is “Not Active”. Take `Cc1cc(O)cc(O)c1C(=O)O[C@]1(C)C(=O)C=C2C=C(/C=C/C(=O)O)OC=C2C1=O`: the concentration giving a half-maximal response (EC50) entry with Amphibalanus amphitrite [2] is reported as “Not Active”. `C/C=C/C1=CC2=CC(=O)[C@@](C)(O)[C@@H](OC(=O)c3c(C)cc(O)cc3O)[C@@H]2CO1`: the EC50 entry in the test on Amphibalanus amphitrite [2] is reported as “Not Active”.

For the molecule `Cc1cc(O)cc(O)c1C(=O)O[C@]1(C)C(=O)C2=C(C=C(/C=C/C(=O)O)OC2)C[C@H]1O`, the EC50 entry with Amphibalanus amphitrite [2] is listed as “Not Active”. For `C/C=C/C1=CC2=CC(=O)[C@@](C)(O)[C@@H](OC(=O)c3c(C)cc(O)cc3O)C2=CO1`, in the test with Amphibalanus amphitrite [2], the EC50 entry is reported as “Not Active”. On to `Cc1cc(O)cc(O)c1C(=O)O[C@]1(C)C(=O)C=C2C=C(/C=C/CO)OC[C@H]2[C@@H]1O`, for which the concentration for a half-maximal effect (EC50) entry in the test with Amphibalanus amphitrite [2] is “Not Active”. Still for that read-out and setting: next, `Cc1cc(O)cc(O)c1C(=O)O[C@H]1[C@@H]2COC(CC(C)O)=CC2=CC(=O)[C@@]1(C)O` (some centres undefined): “Not Active”; `Cc1cc(O)cc(O)c1C(=O)O[C@]1(C)C(=O)C=C2C=C(/C=C/CO)OC=C2C1=O`: “Not Active”.

For `COc1c([C@@H](O)CC(C)C)ccc2c1C(=O)OCc1cc(CO)cc(O)c1O2`, 6.1 µM corresponded to half-maximal inhibition with HeLa (IC50). Moreover, in the test on Amphibalanus amphitrite [1], the “Ratio CC50/EC50” value is greater than 50. In addition, the EC50 in the test on Amphibalanus amphitrite [2] (setting [4]) is 6 µg/mL (≈ 15.4 µM). Take `COc1c([C@@H](O)CC(C)(C)O)ccc2c1C(=O)OCc1cc(C)cc(O)c1O2`: in the test on Amphibalanus amphitrite [1], the “Ratio CC50/EC50” value is reported as greater than 50. Also, the EC50 in the test on Amphibalanus amphitrite [2] (setting [4]) is 20 µg/mL (≈ 51.5 µM). Turning to `COc1cccc2c1C(=O)c1c(O)c3c(c(O)c1C2=O)C[C@@](O)(C(=O)CO)C[C@@H]3O[C@H]1C[C@H](N)[C@H](O)[C@H](C)O1` [DOXORUBICIN], the IC50 in the test on RD is 2 µM; in test [3], 1.5 µM.

Take `COc1c([C@@H](O)CC(C)C)ccc2c1C(=O)OCc1cc(C)cc(O)c1O2` [PENICILLIDE]: the 50% inhibitory concentration (IC50) in the test on RD was found to be 7.8 µM; in test [3], 6.7 µM. In the test on Amphibalanus amphitrite [1], the “Ratio CC50/EC50” value is greater than 50. Besides, the concentration giving a half-maximal response (EC50) with Amphibalanus amphitrite [2] (setting [4]) worked out at 2.6 µg/mL (≈ 6.98 µM).

For `Cc1cc(O)cc(O)c1C(=O)O[C@H]1[C@@H]2COC(/C=C/CO)=CC2=CC(=O)[C@@]1(C)O` [PINOPHILIN B], in the test with Amphibalanus amphitrite [2], the EC50 result was “Not Active”.

The EC50 is the midpoint of the concentration-response curve. Usually IC50 stands for the midpoint of a concentration-inhibition curve. Low values mean greater potency in that assay, high ones weaker potency in that assay.
